According to ChEMBL document CHEMBL3124823, “1,2,3-Triazole-containing derivatives of rupestonic acid: click-chemical synthesis and antiviral activities against influenza viruses” (Eur J Med Chem, 2014):
Values after ≈ are worked out from the molar mass of the structure shown.

Tests used:
Influenza B virus [1] = experiment: Antiviral activity against Influenza B virus jifang/13/97 infected in MDCK cells assessed as inhibition of virus-induced cytopathicity after 40 hrs; assay type: functional, organism-based; details: jifang/13/97, MDCK
How it was run: (§1)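 CPE reduction in MDCK cells: cells grown 24 h at 37 °C, 5% CO2, then infected and held 2 h at 37 °C before the inoculum was removed. Threefold serial drug dilutions (8 levels from 20 mg/mL DMSO stocks) were added and incubated 40 h at 37 °C. CPE inhibition was scored against cell and virus controls to give IC50. Ribavirin and oseltamivir were the controls.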

Influenza A virus [2] = experiment: Antiviral activity against Influenza A virus A/hanfang/359/95(H3N2) infected in MDCK cells assessed as inhibition of virus-induced cytopathicity after 40 hrs; assay type: functional, organism-based; how it was run: as §1
Influenza A virus [3] = experiment: Antiviral activity against Influenza A virus (A/FM/1/1947(H1N1)) infected in MDCK cells assessed as inhibition of virus-induced cytopathicity after 40 hrs; assay type: functional, organism-based; details: A/Fort Monmouth/1/1947(H1N1); how it was run: as §1
[4] = Cytotoxicity against MDCK cells after 48 hrs; assay type: cell-based, Canis lupus familiaris; details: dog, read-out: TC50
How it was run: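 MDCK cells seeded at 25000 per well and cultured 24 h at 37 °C, 5% CO2. Threefold dilutions were added to the monolayer and culture continued 48 h. Cytopathic changes were recorded by observation, and TC50 was calculated by the Reed & Muench method.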

[5] = Selectivity index, ratio of TC50 for MDCK cells to IC50 for Influenza B virus jifang/13/97; assay type: toxicity, cell-based; details: dog, read-out: Selectivity Index
How it was run: (§2)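 Selectivity index = TC50 (MDCK, 48 h visual cytotoxicity) / IC50 from the 40 h CPE-inhibition assay for the given strain.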

[6] = Selectivity index, ratio of TC50 for MDCK cells to IC50 for Influenza A virus (A/Tianjinjinnan/15/2009/H1N1); assay type: toxicity, cell-based; details: dog, read-out: Selectivity Index; how it was run: as §2
[7] = Selectivity index, ratio of TC50 for MDCK cells to IC50 for Influenza A virus (A/FM/1/1947(H1N1)); assay type: toxicity, cell-based; details: dog, read-out: Selectivity Index; how it was run: as §2
Influenza B virus [8] = experiment: Ratio of ribavirin IC50 to compound IC50 for Influenza B virus jifang/13/97 infected in MDCK cells; assay type: functional

C=C(C(=O)OCc1cn(Cc2cccc(OC)c2)nn1)[C@@H]1CC[C@H](C)[C@@H]2CC(=O)C(C)=C2C1
IC50 (Influenza B virus [1]): > 22.2 µg/mL | IC50 (Influenza A virus [2]): > 22.2 µg/mL | IC50 (Influenza A virus [3]): > 22.2 µg/mL | CC50 at 48 h [4]: 96.2 µg/mL (≈ 214 µM)

C=C(C(=O)OCc1cn(Cc2ccc(OC)cc2)nn1)[C@@H]1CC[C@H](C)[C@@H]2CC(=O)C(C)=C2C1
selectivity ratio [5]: ≥ 2.1 | IC50 (Influenza B virus [1]): ≥ 22.2 µg/mL | IC50 (Influenza A virus [2]): > 22.2 µg/mL | selectivity ratio [6]: 2.08 | selectivity ratio [7]: 2.68 | IC50 (Influenza A virus [3]): 19.7 µg/mL (≈ 43.9 µM) | CC50 at 48 h [4]: 46.2 µg/mL (≈ 103 µM)

C=C(C(=O)OCc1cn(Cc2cccc(C)c2)nn1)[C@@H]1CC[C@H](C)[C@@H]2CC(=O)C(C)=C2C1
selectivity ratio [5]: ≥ 4 | IC50 (Influenza B virus [1]): ≥ 9.54 µg/mL | IC50 (Influenza A virus [2]): > 22.2 µg/mL | selectivity ratio [6]: 1.98 | selectivity ratio [7]: 3.76 | IC50 (Influenza A virus [3]): 12.3 µg/mL (≈ 28.4 µM) | CC50 at 48 h [4]: 38.5 µg/mL (≈ 88.8 µM)

C=C(C(=O)OCc1cn(Cc2ccccc2)nn1)[C@@H]1CC[C@H](C)[C@@H]2CC(=O)C(C)=C2C1
selectivity ratio [5]: ≥ 3.9 | IC50 (Influenza B virus [1]): ≥ 7.41 µg/mL | IC50 (Influenza A virus [2]): > 7.41 µg/mL | IC50 (Influenza A virus [3]): > 7.41 µg/mL | CC50 at 48 h [4]: 28.6 µg/mL (≈ 68.2 µM)

C=C(C(=O)OCc1cn(Cc2ccc(C)cc2)nn1)[C@@H]1CC[C@H](C)[C@@H]2CC(=O)C(C)=C2C1
selectivity ratio [5]: ≥ 4.32 | IC50 (Influenza B virus [1]): ≥ 22.2 µg/mL | IC50 (Influenza A virus [2]): > 22.2 µg/mL | IC50 (Influenza A virus [3]): > 22.2 µg/mL | CC50 at 48 h [4]: 96.2 µg/mL (≈ 222 µM)

C=C(C(=O)NCc1cn(Cc2ccc(C)cc2)nn1)[C@@H]1CC[C@H](C)[C@@H]2CC(=O)C(C)=C2C1
selectivity ratio [5]: 8.25 | IC50 (Influenza B virus [1]): 11.8 µg/mL (≈ 27.2 µM) | IC50 (Influenza A virus [2]): > 22.2 µg/mL | selectivity ratio [7]: 5.91 | IC50 (Influenza A virus [3]): 17.5 µg/mL (≈ 40.5 µM) | CC50 at 48 h [4]: 96.2 µg/mL (≈ 222 µM)

C=C(C(=O)NCc1cn(Cc2cccc(C)c2)nn1)[C@@H]1CC[C@H](C)[C@@H]2CC(=O)C(C)=C2C1
selectivity ratio [5]: 5.7 | IC50 (Influenza B virus [1]): 11.8 µg/mL (≈ 27.2 µM) | IC50 (Influenza A virus [2]): > 22.2 µg/mL | IC50 (Influenza A virus [3]): > 22.2 µg/mL | CC50 at 48 h [4]: 66.7 µg/mL (≈ 154 µM)

C=C(C(=O)OCc1cn(Cc2ccc(Cl)cc2)nn1)[C@@H]1CC[C@H](C)[C@@H]2CC(=O)C(C)=C2C1
selectivity ratio [5]: 5.2 | IC50 (Influenza B virus [1]): 12.8 µg/mL (≈ 28.3 µM) | IC50 (Influenza A virus [2]): > 22.2 µg/mL | IC50 (Influenza A virus [3]): > 22.2 µg/mL | CC50 at 48 h [4]: 66.7 µg/mL (≈ 147 µM)

C=C(C(=O)NCc1cn(C2C=CCCC2)nn1)[C@@H]1CC[C@H](C)[C@@H]2CC(=O)C(C)=C2C1 (stereo not given in full)
selectivity ratio [5]: 7.85 | IC50 (Influenza B virus [1]): 13.4 µg/mL (≈ 32.8 µM) | IC50 (Influenza A virus [2]): > 22.2 µg/mL | selectivity ratio [6]: 4.96 | selectivity ratio [7]: 9.86 | IC50 (Influenza A virus [3]): 9.75 µg/mL (≈ 23.9 µM) | CC50 at 48 h [4]: 96.2 µg/mL (≈ 235 µM)

C=C(C(=O)NCc1cn(Cc2cccc(F)c2)nn1)[C@@H]1CC[C@H](C)[C@@H]2CC(=O)C(C)=C2C1
Ratio IC50 (Influenza B virus [8]): >4 | selectivity ratio [5]: 14.3 | IC50 (Influenza B virus [1]): 4.71 µg/mL (≈ 10.8 µM) | IC50 (Influenza A virus [2]): > 22.2 µg/mL | IC50 (Influenza A virus [3]): > 22.2 µg/mL | CC50 at 48 h [4]: 66.7 µg/mL (≈ 153 µM)

C=C(C(=O)NCc1cn(C2CCCCC2)nn1)[C@@H]1CC[C@H](C)[C@@H]2CC(=O)C(C)=C2C1
selectivity ratio [5]: 1.95 | IC50 (Influenza B virus [1]): 19.7 µg/mL (≈ 48.1 µM) | IC50 (Influenza A virus [2]): > 7.41 µg/mL | selectivity ratio [6]: 1.73 | IC50 (Influenza A virus [3]): > 7.41 µg/mL | CC50 at 48 h [4]: 38.5 µg/mL (≈ 93.7 µM)

C=C(C(=O)NCc1cn(Cc2ccc(OC)cc2)nn1)[C@@H]1CC[C@H](C)[C@@H]2CC(=O)C(C)=C2C1
selectivity ratio [5]: 8.25 | IC50 (Influenza B virus [1]): 11.8 µg/mL (≈ 26.2 µM) | IC50 (Influenza A virus [2]): > 22.2 µg/mL | selectivity ratio [7]: 10.5 | IC50 (Influenza A virus [3]): 14 µg/mL (≈ 31.2 µM) | CC50 at 48 h [4]: 96.2 µg/mL (≈ 214 µM)

C=C(C(=O)OCc1cn(Cc2ccccc2C)nn1)[C@@H]1CC[C@H](C)[C@@H]2CC(=O)C(C)=C2C1
selectivity ratio [5]: 2.55 | IC50 (Influenza B virus [1]): 18.8 µg/mL (≈ 43.4 µM) | IC50 (Influenza A virus [2]): > 22.2 µg/mL | IC50 (Influenza A virus [3]): > 22.2 µg/mL | CC50 at 48 h [4]: 46.2 µg/mL (≈ 107 µM)

C=C(C(=O)OCc1cn(Cc2ccc(F)cc2)nn1)[C@@H]1CC[C@H](C)[C@@H]2CC(=O)C(C)=C2C1
selectivity ratio [5]: 9.1 | IC50 (Influenza B virus [1]): 8.98 µg/mL (≈ 20.5 µM) | IC50 (Influenza A virus [2]): > 22.2 µg/mL | IC50 (Influenza A virus [3]): > 22.2 µg/mL | CC50 at 48 h [4]: 66.7 µg/mL (≈ 152 µM)

C=C(C(=O)NCc1cn(Cc2ccccc2C)nn1)[C@@H]1CC[C@H](C)[C@@H]2CC(=O)C(C)=C2C1
selectivity ratio [5]: 4.55 | IC50 (Influenza B virus [1]): 15 µg/mL (≈ 34.7 µM) | IC50 (Influenza A virus [2]): > 22.2 µg/mL | IC50 (Influenza A virus [3]): > 22.2 µg/mL | CC50 at 48 h [4]: 66.7 µg/mL (≈ 154 µM)

C=C(C(=O)NCc1cn(Cc2ccccc2)nn1)[C@@H]1CC[C@H](C)[C@@H]2CC(=O)C(C)=C2C1
selectivity ratio [5]: 12.2 | IC50 (Influenza B virus [1]): 11.3 µg/mL (≈ 27 µM) | IC50 (Influenza A virus [2]): > 22.2 µg/mL | selectivity ratio [7]: 5.58 | IC50 (Influenza A virus [3]): 17.2 µg/mL (≈ 41.2 µM) | CC50 at 48 h [4]: 96.2 µg/mL (≈ 230 µM)

C=C(C(=O)NCc1cn(Cc2cccc(OC)c2)nn1)[C@@H]1CC[C@H](C)[C@@H]2CC(=O)C(C)=C2C1
selectivity ratio [5]: 3.45 | IC50 (Influenza B virus [1]): 19.7 µg/mL (≈ 44 µM) | IC50 (Influenza A virus [2]): > 22.2 µg/mL | selectivity ratio [7]: 5.2 | IC50 (Influenza A virus [3]): 12.8 µg/mL (≈ 28.6 µM) | CC50 at 48 h [4]: 66.7 µg/mL (≈ 149 µM)

C=C(C(=O)NCc1cn(Cc2ccccc2F)nn1)[C@@H]1CC[C@H](C)[C@@H]2CC(=O)C(C)=C2C1
IC50 (Influenza B virus [1]): > 66.7 µg/mL | IC50 (Influenza A virus [2]): > 66.7 µg/mL | IC50 (Influenza A virus [3]): > 66.7 µg/mL | CC50 at 48 h [4]: 116 µg/mL (≈ 265 µM)

C=C(C(=O)OCc1cn(Cc2ccc(Cl)c(Cl)c2)nn1)[C@@H]1CC[C@H](C)[C@@H]2CC(=O)C(C)=C2C1
IC50 (Influenza B virus [1]): > 7.41 µg/mL | IC50 (Influenza A virus [2]): > 7.41 µg/mL | IC50 (Influenza A virus [3]): > 7.41 µg/mL | CC50 at 48 h [4]: 22.2 µg/mL (≈ 45.5 µM)

C=C(C(=O)OCc1cn(Cc2cccc(F)c2)nn1)[C@@H]1CC[C@H](C)[C@@H]2CC(=O)C(C)=C2C1
selectivity ratio [5]: ≥ 4.3 | IC50 (Influenza B virus [1]): ≥ 22.2 µg/mL | IC50 (Influenza A virus [2]): > 22.2 µg/mL | IC50 (Influenza A virus [3]): > 22.2 µg/mL | CC50 at 48 h [4]: 96.2 µg/mL (≈ 220 µM)

C=C(C(=O)OCc1cn(Cc2cccc(Cl)c2)nn1)[C@@H]1CC[C@H](C)[C@@H]2CC(=O)C(C)=C2C1
selectivity ratio [5]: 2.1 | IC50 (Influenza B virus [1]): 66.7 µg/mL (≈ 147 µM) | IC50 (Influenza A virus [2]): > 66.7 µg/mL | IC50 (Influenza A virus [3]): ≥ 66.7 µg/mL | CC50 at 48 h [4]: 139 µg/mL (≈ 305 µM)

C=C(C(=O)NCc1cn(Cc2ccc(Cl)cc2)nn1)[C@@H]1CC[C@H](C)[C@@H]2CC(=O)C(C)=C2C1
Ratio IC50 (Influenza B virus [8]): >4 | selectivity ratio [5]: 8.55 | IC50 (Influenza B virus [1]): 2.09 µg/mL (≈ 4.61 µM) | IC50 (Influenza A virus [2]): > 2.47 µg/mL | IC50 (Influenza A virus [3]): > 2.47 µg/mL | CC50 at 48 h [4]: 17.2 µg/mL (≈ 38.1 µM)
